Data: publication PMC9298202 (Chemmedchem, 2021)
Read-outs that look alike come from different tables or passages of the source.

Tests used:
Format in all cases: cell-based
[1] = tested on: Leishmania infantum promastigote forms; experiment: In vitro activity on promastigote; settings: for Selectivity index Promastigote forms: L. infantum, IC50 macrophages toxicity/IC50 activity; for IC50: Leishmania infantum, read-out: Activity IC50 Promastigote forms
[2] = tested on: Leishmania infantum amastigote forms; experiment: In vitro activity on amastigote; settings: for Selectivity index Amastigote forms: L. infantum, IC50 macrophages toxicity/IC50 activity; for IC50: Leishmania infantum, read-out: Activity IC50 Amastigote forms
J774.2 macrophages = experiment: Cytotoxicity in J774.2 macrophages; settings: read-out: Toxicity in macrophages IC50
[3] = tested on: Leishmania braziliensis promastigote forms; experiment: In vitro activity on promastigote; settings: for Selectivity index Promastigote forms: L. braziliensis, IC50 macrophages toxicity/IC50 activity; for IC50: Leishmania braziliensis, read-out: Activity IC50 Promastigote forms
Outline: (§1)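 Extracellular promastigotes were tested at 1, 10, 25 and 200 µM, and IC50 was derived by linear regression from Kc values, averaging four determinations.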

[4] = tested on: Leishmania braziliensis amastigote forms; experiment: In vitro activity on amastigote; settings: for Selectivity index Amastigote forms: L. braziliensis, IC50 macrophages toxicity/IC50 activity; for IC50: Leishmania braziliensis, read-out: Activity IC50 Amastigote forms
Outline: (§2)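 J774.2 macrophages were infected with promastigotes, which became intracellular amastigotes within 1 day; test compounds were then added. IC50 came from linear regression of Kc values at 1, 10, 25 and 200 µM, averaging four determinations.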

[5] = tested on: Leishmania donovani promastigote forms; experiment: In vitro activity on promastigote; settings: for Selectivity index Promastigote forms: L. donovani, IC50 macrophages toxicity/IC50 activity; for IC50: Leishmania donovani, read-out: Activity IC50 Promastigote forms
Outline: as §1

[6] = tested on: Leishmania donovani amastigote forms; experiment: In vitro activity on amastigote; settings: for Selectivity index Amastigote forms: L. donovani, IC50 macrophages toxicity/IC50 activity; for IC50: Leishmania donovani, read-out: Activity IC50 Amastigote forms
Outline: as §2

[7] = tested on: Trypanosoma cruzi SN3 epimastigote forms; experiment: Epimastigote assay, T. cruzi SN3; settings: for Selectivity index Epimastigote forms: T. cruzi SN3, IC50 Vero cell toxicity/IC50 activity; for IC50: Trypanosoma cruzi, read-out: Activity IC50 Epimastigote forms
Outline: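 SN3 epimastigotes (Rhodnius prolixus isolate, Colombia) were grown at 28 °C in Grace's Insect Medium + 10% inactivated FBS. Exponential-phase cells were plated at 5×10^4 parasites/well with test compound in MTL medium at 100, 50, 25, 12,5 and 6,25 µM. Counts after 72 h used a Neubauer chamber. IC50 came from linear regression of Kc values; SI = Vero IC50/epimastigote IC50.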

Vero cells = experiment: Cytotoxicity in Vero cells; settings: read-out: Vero cells toxicity IC50
Outline: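 Vero cells were grown in RPMI + 10% inactivated FBS at 37 °C in humidified 5% CO2. They were resuspended at 1×10^5 cells/mL, cultured 2 days, then given fresh medium with test compound for 72 h. Viability was read by flow cytometry. IC50 was derived by linear regression from Kc values; results average four determinations.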

[8] = tested on: Trypanosoma cruzi SN3 amastigote forms; experiment: Amastigote assay, T. cruzi SN3; settings: for Selectivity index Amastigote forms: T. cruzi SN3, IC50 Vero cell toxicity/IC50 activity; for IC50: Trypanosoma cruzi, read-out: Activity IC50 Amastigote forms
Outline: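 Vero cells in RPMI + 10% inactivated FBS (37 °C, 5% CO2) were seeded at 1×10^4 cells/well on coverslips for 2 days. They were infected 10:1 with SN3 metacyclic forms, obtained by 12-day culture of epimastigotes at 28 °C in modified Grace's medium (~40% metacyclic). After 24 h, cells were washed and exposed to 6.25–100 µM for 72 h. Giemsa-stained amastigotes were counted; IC50 from four determinations; SI used Vero IC50.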

[9] = tested on: Trypanosoma cruzi SN3 trypomastigote forms; experiment: Trypomastigote activity, T. cruzi SN3; settings: for Selectivity index Trypomastigote forms: T. cruzi SN3, IC50 Vero cell toxicity/IC50 activity; for IC50: Trypanosoma cruzi, read-out: Activity IC50 Trypomastigote forms
[10] = Chlorocebus sabaeus, Vero, 72 h
[11] = J774.2 macrophages after 72 h of culture (Table 1)
[12] = Vero cells after 72 h of culture

Compound: c1cnc(NCCCCn2ccnc2)cn1 [4 c, N ‐(4‐(1H‐imidazol‐1‐yl)butyl)pyrazin‐2‐amine]
- Selectivity index Promastigote forms [1]: 2
- IC50 [1]: 9.6 ± 0.8 µM
- Selectivity index Amastigote forms [2]: 4
- IC50 [2]: 5.8 ± 0.2 µM
- IC50 (J774.2 macrophages; Mus musculus, J774.2, 72 h): 22.3 ± 2.3 µM
- Selectivity index Promastigote forms [3]: 2
- IC50 [3]: 10.7 ± 1.1 µM
- Selectivity index Amastigote forms [4]: 3
- IC50 [4]: 7.7 ± 0.5 µM
- Selectivity index Promastigote forms [5]: 3
- IC50 [5]: 7.4 ± 0.4 µM
- Selectivity index Amastigote forms [6]: 4
- IC50 [6]: 5.5 ± 0.3 µM
- Selectivity index Epimastigote forms [7]: 2 (2)
- IC50 [7]: 17.9 ± 1.1 µM
- IC50 (Vero cells; [10]): 29.8 ± 1.6 µM

Compound: c1ccc2c(NCCc3c[nH]cn3)nncc2c1 [1 e, 1‐[2‐(1H‐imidazol‐4‐yl)ethylamino]phthalazine]
- Selectivity index Promastigote forms [1]: 6
- IC50 [1]: 10.2 µM
- Selectivity index Amastigote forms [2]: 9
- IC50 [2]: 7.4 ± 0.3 µM
- IC50 (J774.2 macrophages; Mus musculus, J774.2, 72 h): 63.9 ± 3.6 µM
- Selectivity index Promastigote forms [3]: 4
- IC50 [3]: 14.5 ± 1.3 µM
- Selectivity index Amastigote forms [4]: 8
- IC50 [4]: 8.1 ± 0.4 µM
- Selectivity index Promastigote forms [5]: 7
- IC50 [5]: 9.6 ± 1.3 µM
- Selectivity index Amastigote forms [6]: 6
- IC50 [6]: 10.8 ± 1.1 µM
- Selectivity index Epimastigote forms [7]: 21
- IC50 [7]: 16.5 ± 0.6 µM
- Selectivity index Amastigote forms [8]: 24
- IC50 [8]: 14.7 ± 1.1 µM
- Selectivity index Trypomastigote forms [9]: 22
- IC50 [9]: 15.9 ± 1.2 µM
- IC50 (Vero cells; [10]): 350 ± 7.7 µM

Compound: Clc1ccc(NCCCn2ccnc2)nn1 [1 d, N ‐(3‐(1H‐imidazol‐1‐yl)propyl)‐6‐chloropyridazin‐3‐amine]
- Selectivity index Promastigote forms [1]: 1 (1)
- IC50 [1]: 15.3 ± 0.5 µM
- IC50 (J774.2 macrophages; Mus musculus, J774.2, 72 h): 19.3 ± 1.1 µM
- Selectivity index Promastigote forms [3]: 1
- IC50 [3]: 13.5 ± 0.3 µM
- Selectivity index Promastigote forms [5]: 1 (1)
- IC50 [5]: 20.6 ± 2.3 µM
- Selectivity index Epimastigote forms [7]: 3 (3)
- IC50 [7]: 11.8 ± 0.6 µM
- IC50 (Vero cells; [10]): 33.2 ± 2.8 µM

Compound: Clc1nnc(NCCc2cn3ccccc3n2)c2ccccc12 [2 d, 4‐chloro‐N‐(2‐(imidazo[1,2‐a]pyridin‐2‐yl)ethyl)phthalazin‐1‐amine]
- IC50 [1]: 21.8 ± 2.3 µM
- IC50 (J774.2 macrophages; Mus musculus, J774.2, 72 h): 2.4 ± 0.3 µM
- IC50 [3]: 26.6 ± 5.4 µM
- IC50 [5]: 11.9 ± 0.7 µM
- Selectivity index Epimastigote forms [7]: 1 (1)
- IC50 [7]: 19.6 ± 0.8 µM
- IC50 (Vero cells; [10]): 23.8 ± 2.1 µM

Compound: Glucantime [reference compound]
- IC50 (J774.2 macrophages; [11]): 15.2 ± 1 µM

Compound: c1ccc2c(NCCc3c[nH]cn3)ncnc2c1 [3 a, N ‐[2‐(1H‐imidazol‐4‐yl)ethyl]‐quinazolin‐4‐amine]
- Selectivity index Promastigote forms [1]: 2
- IC50 [1]: 27.7 ± 3 µM
- IC50 (J774.2 macrophages; Mus musculus, J774.2, 72 h): 65.2 ± 3.3 µM
- Selectivity index Promastigote forms [3]: 2
- IC50 [3]: 29.1 ± 2.3 µM
- Selectivity index Amastigote forms [4]: 3
- IC50 [4]: 18.9 ± 1.6 µM
- Selectivity index Promastigote forms [5]: 3
- IC50 [5]: 20.4 ± 2 µM
- Selectivity index Epimastigote forms [7]: 4
- IC50 [7]: 25.9 ± 1.2 µM
- Selectivity index Amastigote forms [8]: 17
- IC50 [8]: 6.7 ± 0.8 µM
- Selectivity index Trypomastigote forms [9]: 26
- IC50 [9]: 4.3 ± 0.3 µM
- IC50 (Vero cells; [10]): 112 ± 4.8 µM

Compound: Clc1nnc(NCCc2nc3ccccc3[nH]2)c2ccccc12 [2 b, N‐ [2‐(1H‐benzo[d]imidazol‐2‐yl)ethyl]‐4‐chlorophthalazin‐1‐amine]
- Selectivity index Promastigote forms [1]: 1(1)
- IC50 [1]: 24.5 ± 2.5 µM
- IC50 (J774.2 macrophages; Mus musculus, J774.2, 72 h): 25.2 ± 1.7 µM
- Selectivity index Promastigote forms [3]: 4
- IC50 [3]: 6.1 ± 0.5 µM
- Selectivity index Amastigote forms [4]: 5
- IC50 [4]: 5.3 ± 0.4 µM
- Selectivity index Promastigote forms [5]: 2
- IC50 [5]: 10.7 ± 0.4 µM
- Selectivity index Epimastigote forms [7]: 1 (1)
- IC50 [7]: 30 ± 0.8 µM
- IC50 (Vero cells; [10]): 35 µM

Compound: O=C(Cn1ccnc1[N+](=O)[O-])NCc1ccccc1 [BNZ, benznidazole, reference compound]
- Selectivity index Epimastigote forms [7]: 0.9
- IC50 [7]: 15.8 ± 1.1 µM
- Selectivity index Amastigote forms [8]: 0.6
- IC50 [8]: 23.3 ± 4.6 µM
- Selectivity index Trypomastigote forms [9]: 2.2
- IC50 [9]: 6.2 ± 0.7 µM
- IC50 (Vero cells; [10]): 13.6 ± 0.9 µM

Compound: N‐ [2‐(1H‐imidazol‐4‐yl)ethylamino]pyrazine [4 a]
- IC50 (J774.2 macrophages; [11]): 21.9 ± 1.5 µM
- IC50 (Vero cells; [12]): 31 ± 2.6 µM

Compound: c1cnc(NCCCCCn2ccnc2)cn1 [4 d, N ‐(5‐(1H‐imidazol‐1‐yl)pentyl)pyrazin‐2‐amine]
- Selectivity index Promastigote forms [1]: 4
- IC50 [1]: 5.8 ± 0.3 µM
- Selectivity index Amastigote forms [2]: 5
- IC50 [2]: 4 ± 0.4 µM
- IC50 (J774.2 macrophages; Mus musculus, J774.2, 72 h): 22 ± 1.7 µM
- Selectivity index Promastigote forms [3]: 6
- IC50 [3]: 3.7 ± 0.1 µM
- Selectivity index Amastigote forms [4]: 5
- IC50 [4]: 4.1 ± 0.3 µM
- Selectivity index Promastigote forms [5]: 6
- IC50 [5]: 3.8 ± 0.3 µM
- Selectivity index Amastigote forms [6]: 11
- IC50 [6]: 1.9 µM
- Selectivity index Epimastigote forms [7]: 2 (2)
- IC50 [7]: 23.3 ± 0.7 µM
- IC50 (Vero cells; [10]): 37.2 ± 1.2 µM

Compound: c1ccc2c(NCCc3cn4ccccc4n3)nnc(NCCc3cn4ccccc4n3)c2c1 [2 c, N 1,N4‐bis(2‐(imidazo[1,2‐a]pyridin‐2‐yl)ethyl)phthalazine‐1,4‐diamine]
- IC50 [1]: 18.7 ± 1.4 µM
- IC50 (J774.2 macrophages; Mus musculus, J774.2, 72 h): 2.4 ± 0.1 µM
- IC50 [3]: 14.7 ± 0.6 µM
- IC50 [5]: 22.4 ± 1.3 µM
- Selectivity index Epimastigote forms [7]: 1 (1)
- IC50 [7]: 20.1 ± 1.3 µM
- IC50 (Vero cells; [10]): 19.6 ± 0.7 µM

Compound: Clc1ccc(NCCc2c[nH]cn2)nn1 [1 c, N ‐(2‐(1H‐imidazol‐4‐yl)ethyl)‐6‐chloropyridazin‐3‐amine]
- Selectivity index Promastigote forms [1]: 1 (1)
- IC50 [1]: 19.9 ± 1.1 µM
- IC50 (J774.2 macrophages; Mus musculus, J774.2, 72 h): 17.1 ± 1.7 µM
- Selectivity index Promastigote forms [3]: 1 (1)
- IC50 [3]: 28.1 ± 0.4 µM
- IC50 [5]: 57.4 ± 4.1 µM
- Selectivity index Epimastigote forms [7]: 1 (1)
- IC50 [7]: 30.5 ± 2.7 µM
- IC50 (Vero cells; [10]): 39.6 ± 0.9 µM

Compound: 1‐[3‐(imidazol‐1‐yl)propylamino]pyridazine [1 b]
- IC50 (J774.2 macrophages; [11]): 18.6 ± 1 µM
- IC50 (Vero cells; [12]): 43.6 ± 2.7 µM

Compound: c1ccc2[nH]c(CCNc3nnc(NCCc4nc5ccccc5[nH]4)c4ccccc34)nc2c1 [2 a, N 1,N4‐bis[2‐(1H‐benzo[d]imidazol‐2‐yl)ethyl]phthalazine‐1,4‐diamine]
- Selectivity index Promastigote forms [1]: 1(1)
- IC50 [1]: 19.9 ± 1.4 µM
- IC50 (J774.2 macrophages; Mus musculus, J774.2, 72 h): 18.7 ± 1 µM
- Selectivity index Promastigote forms [3]: 3
- IC50 [3]: 5.8 ± 0.2 µM
- Selectivity index Amastigote forms [4]: 4
- IC50 [4]: 4.4 ± 0.3 µM
- Selectivity index Promastigote forms [5]: 4
- IC50 [5]: 4.4 ± 0.2 µM
- Selectivity index Epimastigote forms [7]: 1 (1)
- IC50 [7]: 33.5 ± 1.6 µM
- IC50 (Vero cells; [10]): 38.7 ± 1.7 µM
